The record followed here is ChEMBL document CHEMBL1125819, “Novel benzamides as selective and potent gastrokinetic agents. 2. Synthesis and structure-activity relationships of 4-amino-5-chloro-2-ethoxy-N-[[4-(4-fluorobenzyl)-2- morpholinyl]methyl] benzamide citrate (AS-4370) and related compounds” (J Med Chem, 1991).

The structures appear in SMILES notation.

The test system of series [1] is Rattus norvegicus. The series is described as follows: Gastric emptying of phenol red semisolid meal in rats at dose of 2.0 mg/kg, administered perorally. Format: functional. As to conditions: route oral.
Series [2] concerns Mus musculus. The series is described as follows: Gastric emptying of phenol red semisolid meal in mouse at the dose of 1.0 mg/kg administered perorally. The format is functional. The following applies: route oral. In outline: (§1)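 Mice received oral test article in 0.5% tragacanth, four or five animals per dose. Emptying of a phenol red semisolid meal was expressed as percent enhancement over the mean of 0.5% tragacanth controls. Significance was tested by Duncan's multiple range test.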

The test system of series [3] is Rattus norvegicus. As to the kind of experiment: Gastric emptying of phenol red semisolid meal in rats at the dose of 0.2 mg/kg administered perorally. Format: functional. As to conditions: route oral.
For series [4], the system named is Rattus norvegicus. The series is described as follows: Gastric emptying of resin solid meal in rats at the dose of 2.0 mg/kg administered perorally. As to conditions: route oral. Format: functional.
In series [5] the test system is Mus musculus. The series is described as follows: Toxicity tested in mouse and expressed as number of dead mouse / number of mouse used after a dose of 1.0 g/kg perorally; + slight toxicity. The format is organism-based. As to conditions: in vivo, po, 1000 mg/kg. The essentials:
(§2)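 Male ddY mice (18–25 g), groups of 10, given test compound dissolved or suspended in 0.5% tragacanth solution at a single oral dose of 1.0 g/kg. Mortality observed over 7 days after dosing and scored as dead/used per group; + corresponds to 0–2/10 dead.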

Series [6] concerns Mus musculus. As to the kind of experiment: Gastric emptying of phenol red semisolid meal in mouse at the dose of 0.5 mg/kg administered perorally. The following applies: route oral. Format: functional. In outline: as §1
For series [7], the system named is Rattus norvegicus. The series is described as follows: Gastric emptying of phenol red semisolid meal in rats at the dose of 0.5 mg/kg administered perorally. Format: functional. As to conditions: route oral.
The test system of series [8] is Mus musculus. The series is described as follows: Toxicity tested in mouse and expressed as number of dead mouse / number of mouse used after a dose of 1.0 g/kg perorally; ++ moderate toxicity. As to conditions: in vivo, po, 1000 mg/kg. The format is organism-based. The essentials:
as §2

Consider `CCOc1cc(N)c(Cl)cc1C(=O)NCC1CN(Cc2ccccc2C#N)CCO1` (stereo unspecified), for which the GE in the series with Rattus norvegicus [1] came to 29%.

In turn, `CCOc1cc(N)c(Cl)cc1C(=O)NCC1CN(C(C)c2ccc(Cl)cc2)CCO1` (stereo unspecified) gave a GE in the series on Rattus norvegicus [1] of 33%.

Turning to `CCOc1cc(N)c(Cl)cc1C(=O)NCC1CN(Cc2ccccc2F)CCO1` (stereo unspecified), the GE with Rattus norvegicus [1] turned out to be 60%.

In the case of `CCOc1cc(N)c(Cl)cc1C(=O)NCC1CN(Cc2c(F)c(F)c(F)c(F)c2F)CCO1` (stereo unspecified), in the series on Rattus norvegicus [1], the GE was found to be 23%.

As for `CCOc1cc(N)c(Cl)cc1C(=O)NCC1CN(Cc2cccc(C(F)(F)F)c2)CCO1` (stereo unspecified), the GE in the series on Mus musculus [2] was determined as 21%; in the series on Rattus norvegicus [3] it was 32%; in the series with Rattus norvegicus [4] it was 22%; in the series on Rattus norvegicus [1] it was 58%; in the series with Mus musculus [6], 4%; in the series with Rattus norvegicus [7] it was 37%. In the series with Mus musculus [5], the Acute toxicity entry is given as “slight toxicity”.

For `CCOc1cc(NC=O)c(Cl)cc1C(=O)NCC1CN(Cc2ccc(F)cc2)CCO1` (stereo unspecified), the GE with Rattus norvegicus [1] is 33%.

On to `COc1cc(N)c(Cl)cc1C(=O)NCC1CN(C(C)c2ccc(F)cc2)CCO1` (stereo unspecified), for which the GE with Rattus norvegicus [1] is recorded as 13%.

Regarding `CCOc1cc(N)c(Cl)cc1C(=O)NCC1CN(Cc2ccc(C#N)cc2)CCO1` (stereo unspecified), the GE in the series with Rattus norvegicus [1] is 46%. Moreover, the Acute toxicity entry in the series on Mus musculus [5] is on record as “slight toxicity”.

Regarding `CCOc1cc(N)c(Cl)cc1C(=O)NCC1CN(Cc2cc(F)cc(F)c2)CCO1` (stereo unspecified), in the series with Rattus norvegicus [1], the GE came out at 52%.

In the case of `COc1cc(N)c(Cl)cc1C(=O)NCC1CN(Cc2cccc(F)c2)CCO1` (stereo unspecified), the GE in the series on Rattus norvegicus [1] is on record as 30%.

The molecule `COc1cc(N)c(Cl)cc1C(=O)NCC1CN(Cc2ccc(C(F)(F)F)cc2)CCO1` (stereo unspecified) registered a GE in the series with Rattus norvegicus [1] of 23%.

For the molecule `CCOc1cc(N)c(Cl)cc1C(=O)NCC1CN(Cc2ccc(Cl)cc2)CCO1` (stereo unspecified), the GE was 21% with Mus musculus [2]; 37% with Rattus norvegicus [3]; 65% in the series with Rattus norvegicus [4]; 63% in the series with Rattus norvegicus [1]; 0% with Mus musculus [6]; 50% in the series on Rattus norvegicus [7]. Moreover, in the series on Mus musculus [5], the Acute toxicity entry is reported as “slight toxicity”.

In the series on Rattus norvegicus [1], `COc1cc(N)c(Cl)cc1C(=O)NCC1CN(Cc2ccc(F)cc2)CCO1` (stereo unspecified) showed a GE of 38%.

`CCOc1cc(N)c(Cl)cc1C(=O)NCC1CN(Cc2ccc(F)c(F)c2)CCO1` (stereo unspecified) came in with a GE in the series on Rattus norvegicus [1] of 46%.

As for `COc1cc(N)c(Cl)cc1C(=O)NCC1CN(Cc2c(C)cc(C)cc2C)CCO1` (stereo unspecified), in the series on Rattus norvegicus [1], the GE is listed as 5%.

For `CCOc1cc(NC(C)=O)c(Cl)cc1C(=O)NCC1CN(Cc2ccc(F)cc2)CCO1` (stereo unspecified), the GE with Mus musculus [2] turned out to be 82%; in the series with Rattus norvegicus [3], 33%; in the series on Rattus norvegicus [4], 0%; in the series with Rattus norvegicus [1], 74%; with Mus musculus [6], 75%; in the series with Rattus norvegicus [7], 22%.

In the series with Rattus norvegicus [1], `COc1cc(N)c(Cl)cc1C(=O)NCC1CN(Cc2ccc(C)cc2)CCO1` (stereo unspecified) showed a GE of 11%.

Take `CCOc1cc(N)c(Cl)cc1C(=O)NCC1C[N+](C)(Cc2ccccc2Cl)CCO1.[I-]` (stereo unspecified): in the series with Rattus norvegicus [1], the GE stood at 34%.

In the series with Rattus norvegicus [1], `COc1cc(N)c(Cl)cc1C(=O)NCC1CN(Cc2ccc(Cl)c(Cl)c2)CCO1` (stereo unspecified) came in with a GE of 16%.

The molecule `COc1cc(N)c(Cl)cc1C(=O)NCC1CN(Cc2ccc([N+](=O)[O-])cc2)CCO1` (stereo unspecified) returned a GE with Rattus norvegicus [1] of 22%.

In the series on Rattus norvegicus [1], `CCOc1cc(N)c(Cl)cc1C(=O)NCC1CN(Cc2ccc(C(=O)O)cc2)CCO1` (stereo unspecified) displayed a GE of 13%.

For the molecule `COc1cc(N)c(Cl)cc1C(=O)NCC1CN(Cc2cccc(C(F)(F)F)c2)CCO1` (stereo unspecified), the Acute toxicity result with Mus musculus [8] is “moderate toxicity”. In the series on Rattus norvegicus [1], this molecule showed a GE of 43%.

For the molecule `CCOc1cc(N)c(Cl)cc1C(=O)NCC1CN(Cc2cccc(F)c2)CCO1` (stereo unspecified), the GE in the series on Rattus norvegicus [1] was 54%.

In the series with Rattus norvegicus [1], `CCOc1cc(N)c(Cl)cc1C(=O)NCC1CN(Cc2ccc(C(=O)OC)cc2)CCO1` (stereo unspecified) gave a GE of 52%.

For the molecule `COc1cc(N)c(Cl)cc1C(=O)NCC1CN(Cc2ccc(Br)cc2)CCO1` (stereo unspecified), the GE in the series on Rattus norvegicus [1] worked out at 15%.

In the series with Rattus norvegicus [1], `COc1cccc(CN2CCOC(CNC(=O)c3cc(Cl)c(N)cc3OC)C2)c1` (stereo unspecified) registered a GE of 10%.

In the case of `CCOc1cc(N)c(Cl)cc1C(=O)NCC1CN(Cc2cccc(Cl)c2)CCO1` (stereo unspecified), the Acute toxicity entry in the series with Mus musculus [8] is “moderate toxicity”. In the series on Rattus norvegicus [1], this molecule yielded a GE of 58%.

In the case of `COc1cc(N)c(Cl)cc1C(=O)NCC1CN(Cc2ccc(C(=O)O)cc2)CCO1` (stereo unspecified), in the series with Rattus norvegicus [1], the GE was 18%.

`COc1cc(N)c(Cl)cc1C(=O)NCC1CN(C(c2ccccc2)c2ccccc2)CCO1` (stereo unspecified) yielded a GE in the series on Rattus norvegicus [1] of 15%.

`CCOc1cc(N)c(Cl)cc1C(=O)NCC1CN(Cc2ccccc2Cl)CCO1` (stereo unspecified): the GE in the series on Rattus norvegicus [1] was 51%. Also, in the series with Mus musculus [5], the Acute toxicity result is given as “slight toxicity”.

In the series with Rattus norvegicus [1], `CCOc1cc(N)c(Cl)cc1C(=O)NCC1CN(Cc2ccc(Cl)cc2[N+](=O)[O-])CCO1` (stereo unspecified) registered a GE of 47%.

For the molecule `COc1cc(N)c(Cl)cc1C(=O)NCC1CN(Cc2ccccc2C#N)CCO1` (stereo unspecified), the GE in the series on Rattus norvegicus [1] came out at 43%. Also, in the series with Mus musculus [5], the Acute toxicity result is reported as “slight toxicity”.

In the case of `COc1cc(N)c(Cl)cc1C(=O)NCC1CN(Cc2ccc(C#N)cc2)CCO1` (stereo unspecified), the GE with Mus musculus [2] is recorded as 44%; with Rattus norvegicus [3], 0%; in the series on Rattus norvegicus [4] it was 36%; in the series with Rattus norvegicus [1], 49%; in the series with Mus musculus [6] it was 15%; in the series with Rattus norvegicus [7], 21%. In addition, the Acute toxicity entry in the series on Mus musculus [5] is reported as “slight toxicity”.

`CCOc1cc(N)c(Cl)cc1C(=O)NCC1CN(Cc2ccc(F)cc2F)CCO1` (stereo unspecified): the GE with Mus musculus [2] amounted to 89%; with Rattus norvegicus [3], 0%; in the series with Rattus norvegicus [4] it was 76%; with Rattus norvegicus [1], 76%; in the series with Mus musculus [6] it was 83%; in the series on Rattus norvegicus [7] it was 42%.

In the series on Rattus norvegicus [1], `CCOc1cc(N)c(Cl)cc1C(=O)NCC1CN(Cc2cccc(C#N)c2)CCO1` (stereo unspecified) returned a GE of 33%.

`COc1cc(N)c(Cl)cc1C(=O)NCC1CN(Cc2ccc(N)cc2)CCO1` (stereo unspecified) displayed a GE in the series with Rattus norvegicus [1] of 17%.

As for `CCOc1cc(N)c(Cl)cc1C(=O)NCC1CN(Cc2ccccc2)CCO1` (stereo unspecified), the GE with Mus musculus [2] turned out to be 23%; in the series with Rattus norvegicus [4], 58%; in the series with Rattus norvegicus [1] it was 54%; in the series with Mus musculus [6] it was 35%; in the series with Rattus norvegicus [7], 34%. For the same molecule, the Acute toxicity entry in the series on Mus musculus [5] is “Partially active”.

`CCOc1cc(N)c(Cl)cc1C(=O)NCC1CN(CCCCc2ccccc2)CCO1` (stereo unspecified) returned a GE with Rattus norvegicus [1] of 47%.

Take `COc1cc(N)c(Cl)cc1C(=O)NCC1CN(Cc2ccccc2F)CCO1` (stereo unspecified): in the series with Rattus norvegicus [1], the GE worked out at 28%.

Take `CCOc1cc(N)c(Cl)cc1C(=O)NCC1C[N+]([O-])(Cc2ccccc2Cl)CCO1` (stereo unspecified): in the series with Rattus norvegicus [1], the GE stood at 52%.

For `COc1cc(N)c(Cl)cc1C(=O)NCC1CN(CCc2ccccc2)CCO1` (stereo unspecified), the GE in the series on Rattus norvegicus [1] stood at 29%.

Molecule `CCOc1cc(N)c(Cl)cc1C(=O)NCC1CN(CCCc2ccccc2)CCO1` (stereo unspecified) yielded a GE in the series on Rattus norvegicus [1] of 18%.

Molecule `COc1ccc(CN2CCOC(CNC(=O)c3cc(Cl)c(N)cc3OC)C2)cc1` (stereo unspecified) came in with a GE in the series with Rattus norvegicus [1] of 10%.

`COc1cc(N)c(Cl)cc1C(=O)NCC1CN(Cc2c(F)c(F)c(F)c(F)c2F)CCO1` (stereo unspecified): in the series on Rattus norvegicus [1], the GE was found to be 39%. For the same molecule, in the series with Mus musculus [5], the Acute toxicity entry is “slight toxicity”.

`COc1cc(N)c(Cl)cc1C(=O)NCC1CN(Cc2ccccc2)CCO1` (stereo unspecified): the GE in the series on Mus musculus [2] is on record as 59%; with Rattus norvegicus [4], 16%; in the series on Rattus norvegicus [1] it was 39%; with Mus musculus [6] it was 41%; in the series on Rattus norvegicus [7], 18%. The Acute toxicity entry with Mus musculus [8] is reported as “Partially active”.

Turning to `COc1cc(N)c(Cl)cc1C(=O)NCC1CN(Cc2ccc(Cl)cc2)CCO1` (stereo unspecified), the Acute toxicity result in the series on Mus musculus [8] is “moderate toxicity”. In the series with Rattus norvegicus [1], the GE was found to be 36%.
